Measured values as given in ChEMBL document CHEMBL4765302, “Design, synthesis and biological evaluation of novel histone deacetylase1/2 (HDAC1/2) and cyclin-dependent Kinase2 (CDK2) dual inhibitors against malignant cancer” (Eur J Med Chem, 2020).
Active and inactive are the calls of the source. The rule behind the calls is not given here.

Assays:
[1] = test system: HCT-116; test: Antiproliferative activity against human HCT-116 cells assessed as reduction in cell growth at 8 uM incubated for 72 hrs by CCK-8 assay relative to control; assay type: functional
[2] = test system: HepG2; test: Antiproliferative activity against human HepG2 cells assessed as reduction in cell growth at 2 uM incubated for 72 hrs by CCK-8 assay relative to control; assay type: functional
[3] = test system: HepG2; test: Antiproliferative activity against human HepG2 cells assessed as reduction in cell growth at 8 uM incubated for 72 hrs by CCK-8 assay relative to control; assay type: functional
[4] = test system: NCI-H460; test: Antiproliferative activity against human H460 cells assessed as reduction in cell growth at 2 uM incubated for 72 hrs by CCK-8 assay relative to control; assay type: functional
[5] = test system: HCT-116; test: Antiproliferative activity against human HCT-116 cells assessed as reduction in cell growth incubated for 72 hrs by CCK-8 assay; assay type: functional, cell-based; settings: HCT-116, 72 h
Summary of the method: (§1)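 IC50 by CCK-8 assay across five solid-tumour lines (HCT116, HepG2, H460, HeLa, A375). Run only for compounds chosen after the single-concentration screen, with CS055 and roscovitine as references.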

[6] = test system: HeLa; test: Antiproliferative activity against human HeLa cells assessed as reduction in cell growth incubated for 72 hrs by CCK-8 assay; assay type: functional, cell-based; summary of the method: as §1
[7] = biological target: Histone deacetylase 1 (Homo sapiens, UniProt Q13547); test: Inhibition of recombinant human HDAC1 using SIRT1 as substrate incubated for 10 mins followed by substrate addition and measured after 30 mins by fluorescence based assay
Chain of Histone deacetylase 1 (Q13547 whole entry): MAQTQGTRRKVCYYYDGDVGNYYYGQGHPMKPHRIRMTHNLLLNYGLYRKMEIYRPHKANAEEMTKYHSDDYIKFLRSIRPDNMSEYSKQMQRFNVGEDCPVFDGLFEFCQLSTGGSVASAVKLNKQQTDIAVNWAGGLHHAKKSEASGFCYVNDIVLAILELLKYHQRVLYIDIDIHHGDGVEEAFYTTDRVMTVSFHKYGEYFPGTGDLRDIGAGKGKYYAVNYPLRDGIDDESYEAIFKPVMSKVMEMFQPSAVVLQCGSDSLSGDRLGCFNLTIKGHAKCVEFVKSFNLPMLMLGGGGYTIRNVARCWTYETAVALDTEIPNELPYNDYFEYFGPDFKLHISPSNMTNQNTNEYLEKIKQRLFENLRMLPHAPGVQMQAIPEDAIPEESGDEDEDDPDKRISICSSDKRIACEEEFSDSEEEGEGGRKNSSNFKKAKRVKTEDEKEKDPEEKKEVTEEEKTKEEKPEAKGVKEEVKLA
Summary of the method: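 IC50 values reported as means of at least two separate determinations, expressed as mean ±SD.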

[8] = biological target: CDK2/Cyclin A2 (Homo sapiens, UniProt P24941); test: Inhibition of recombinant human N-terminal GST-tagged CDK2/CyclinA2 expressed in baculovirus infected Sf21 cells using histone H1 as substrate incubated for 10 mins by luminescence based assay
[9] = test system: NCI-H460; test: Antimigratory activity against human NCI-H460 cells assessed as inhibition of migration at 0.5 uM incubated for 48 hrs by microscopic based wound healing test; assay type: functional, cell-based
Summary of the method: (§2)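 Scratch (wound-healing) migration assay in A375 and H460 cells seeded in 12-well plates. Cells exposed to compound, CS055, roscovitine or DMSO blank for 48 h. At least two independent experiments.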

[10] = test system: A-375; test: Antimigratory activity against human A-375 cells assessed as inhibition of migration at 0.5 uM incubated for 48 hrs by microscopic based wound healing test; assay type: functional, cell-based; summary of the method: as §2
[11] = test system: A-375; test: Induction of apoptosis in human A-375 cells assessed as necrotic cells at 2 uM incubated for 48 hrs by annexin V-FITC and PI staining based flow cytometry (reference value: 0.139 %); assay type: functional
[12] = test system: A-375; test: Induction of apoptosis in human A-375 cells assessed as late apoptotic cells at 0.5 uM incubated for 48 hrs by annexin V-FITC and PI staining based flow cytometry (reference value: 2.24 %); assay type: functional
[13] = test system: HCT-116; test: Induction of apoptosis in human HCT-116 cells assessed as necrotic cells at 2 uM incubated for 48 hrs by annexin V-FITC and PI staining based flow cytometry (reference value: 0.124 %); assay type: functional
[14] = test system: HCT-116; test: Induction of apoptosis in human HCT-116 cells assessed as late apoptotic cells at 1 uM incubated for 48 hrs by annexin V-FITC and PI staining based flow cytometry (reference value: 1.88 %); assay type: functional
[15] = test system: HCT-116; test: Induction of apoptosis in human HCT-116 cells assessed as early apoptotic cells at 0.5 uM incubated for 48 hrs by annexin V-FITC and PI staining based flow cytometry (reference value: 4.14 %); assay type: functional
[16] = test system: NCI-H460; test: Induction of apoptosis in human NCI-H460 cells assessed as late apoptotic cells at 2 uM incubated for 48 hrs by annexin V-FITC and PI staining based flow cytometry (reference value: 6.11 %); assay type: functional
[17] = test system: NCI-H460; test: Induction of apoptosis in human NCI-H460 cells assessed as viable cells at 1 uM incubated for 48 hrs by annexin V-FITC and PI staining based flow cytometry (reference value: 90.4 %); assay type: functional; settings: read-out: Activity
[18] = test system: NCI-H460; test: Induction of apoptosis in human NCI-H460 cells assessed as late apoptotic cells at 1 uM incubated for 48 hrs by annexin V-FITC and PI staining based flow cytometry (reference value: 6.11 %); assay type: functional
[19] = test system: NCI-H460; test: Induction of apoptosis in human NCI-H460 cells assessed as necrotic cells at 1 uM incubated for 48 hrs by annexin V-FITC and PI staining based flow cytometry (reference value: 0.632 %); assay type: functional
[20] = test system: NCI-H460; test: Induction of apoptosis in human NCI-H460 cells assessed as late apoptotic cells at 0.5 uM incubated for 48 hrs by annexin V-FITC and PI staining based flow cytometry (reference value: 6.11 %); assay type: functional
[21] = test system: NCI-H460; test: Induction of apoptosis in human NCI-H460 cells assessed as necrotic cells at 0.5 uM incubated for 48 hrs by annexin V-FITC and PI staining based flow cytometry (reference value: 0.632 %); assay type: functional
[22] = test system: HeLa; test: Induction of apoptosis in human HeLa cells assessed as early apoptotic cells at 2 uM incubated for 48 hrs by annexin V-FITC and PI staining based flow cytometry (reference value: 0.528 %); assay type: functional
[23] = test system: HeLa; test: Induction of apoptosis in human HeLa cells assessed as early apoptotic cells at 1 uM incubated for 48 hrs by annexin V-FITC and PI staining based flow cytometry (reference value: 0.528 %); assay type: functional
[24] = test system: HeLa; test: Induction of apoptosis in human HeLa cells assessed as viable cells at 0.5 uM incubated for 48 hrs by annexin V-FITC and PI staining based flow cytometry (reference value: 98.5 %); assay type: functional; settings: read-out: Activity
[25] = test system: HeLa; test: Induction of apoptosis in human HeLa cells assessed as late apoptotic cells at 0.5 uM incubated for 48 hrs by annexin V-FITC and PI staining based flow cytometry (reference value: 0.870 %); assay type: functional
[26] = test system: HeLa; test: Induction of apoptosis in human HeLa cells assessed as necrotic cells at 0.5 uM incubated for 48 hrs by annexin V-FITC and PI staining based flow cytometry (reference value: 0.124 %); assay type: functional
[27] = test system: HCT-116; test: Induction of apoptosis in human HCT-116 cells assessed as necrotic cells incubated for 48 hrs by annexin V-FITC and PI staining based flow cytometry; assay type: functional, cell-based; settings: dose 0.5-2 µM
[28] = test system: A-375; test: Inhibition of HDAC in human A-375 cells assessed as increase the acetylation of histone H3 at 1 uM incubated for 12 hrs by DAPI and immunofluorescence staining based confocal microscopic analysis; assay type: cell-based
[29] = Half life in ICR mouse at 4 mg/kg, iv measured upto 24 hrs by LC-MS/MS analysis; assay type: ADME, organism-based; settings: in vivo
Summary of the method: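 Male ICR mice (N=9). Single dose, either 4 mg/kg intravenous or 20 mg/kg intraperitoneal. Parameters derived: T1/2, Tmax, Cmax, AUC0-t, MRT0-t and CL, with F for the intraperitoneal arm.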

[30] = test system: NCI-H460; test: Induction of apoptosis in human H460 cells assessed as apoptosis rate at 2 uM incubated for 48 hrs by annexin V-FITC and PI staining based flow cytometry relative to control; assay type: functional
[31] = Tmax in ICR mouse at 20 mg/kg, ip measured upto 24 hrs by LC-MS/MS analysis; settings: in vivo
[32] = Cmax in ICR mouse at 20 mg/kg, ip measured upto 24 hrs by LC-MS/MS analysis; settings: in vivo

## Cc1ccc(Nc2nc(Cl)nc3c2ncn3Cc2ccc(C(=O)Nc3ccccc3N)cc2)cc1
[1]
  inhibition at 8 µM: 81.5%
[2]
  inhibition at 2 µM: 76.2%
[3]
  inhibition at 8 µM: 82%
[4]
  inhibition at 2 µM: 67.3%
[5]
  IC50: 580 nM
[6]
  IC50: 1050 nM
[7]
  IC50: 70.7 nM
[8]
  IC50: 800 nM
[9]
  inhibition: Active
[10]
  inhibition: Active
[11]
  Activity: 0.453%
[12]
  Activity: 72.2%
[13]
  Activity: 0.639%
[14]
  Activity: 14%
[15]
  Activity: 60.7%
[16]
  Activity: 47.1%
[17]
  viability at 1 µM: 63.1%
[18]
  Activity: 17.5%
[19]
  Activity: 0.871%
[20]
  Activity: 4.31%
[21]
  Activity: 0.254%
[22]
  Activity: 8.26%
[23]
  Activity: 5.85%
[24]
  viability at 0.5 µM: 89.9%
[25]
  Activity: 5.47%
[26]
  Activity: 0.31%
[27]
  Activity: Dose-dependent effect
[28]
  inhibition: Active
[29]
  half-life: 1.48 h
[30]
  Activity: 59.1%
[31]
  Tmax: 2 h
[32]
  Cmax: 1360 ng/mL
